From ChEMBL document CHEMBL4028864 (J Med Chem, 2017)
pIC50: −log10 of the molar value. Calls of active or inactive are those of the source. The calls are words filed in the database; no cut-off is given here.

Key:
Histone deacetylase 8 = Histone deacetylase 8 (Homo sapiens, UniProt Q9BY41); test: Inhibition of C-terminal His tagged human recombinant HDAC8 (1 to 377 residues) expressed in Baculovirus infected insect cells in presence of ATP
Summary of the method: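 HDAC enzyme inhibition was run by a contract laboratory.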

[1] = target: Tyrosine-protein kinase JAK2 (Homo sapiens, UniProt O60674); test: Inhibition of wild type human JAK2 (A829 to G1132 residues) expressed in mammalian cells assessed as residual activity at 1 uM by KINOMEscan assay relative to control; assay type: cell-based
[2] = target: T1, Tyrosine-protein kinase JAK3 (Homo sapiens, UniProt P52333); test: Inhibition of wild type human JAK3 (I781 to S1124 residues) expressed in mammalian cells assessed as residual activity at 1 uM by KINOMEscan assay relative to control; assay type: cell-based; conditions: read-out: Activity
T1 sequence (P52333 whole entry): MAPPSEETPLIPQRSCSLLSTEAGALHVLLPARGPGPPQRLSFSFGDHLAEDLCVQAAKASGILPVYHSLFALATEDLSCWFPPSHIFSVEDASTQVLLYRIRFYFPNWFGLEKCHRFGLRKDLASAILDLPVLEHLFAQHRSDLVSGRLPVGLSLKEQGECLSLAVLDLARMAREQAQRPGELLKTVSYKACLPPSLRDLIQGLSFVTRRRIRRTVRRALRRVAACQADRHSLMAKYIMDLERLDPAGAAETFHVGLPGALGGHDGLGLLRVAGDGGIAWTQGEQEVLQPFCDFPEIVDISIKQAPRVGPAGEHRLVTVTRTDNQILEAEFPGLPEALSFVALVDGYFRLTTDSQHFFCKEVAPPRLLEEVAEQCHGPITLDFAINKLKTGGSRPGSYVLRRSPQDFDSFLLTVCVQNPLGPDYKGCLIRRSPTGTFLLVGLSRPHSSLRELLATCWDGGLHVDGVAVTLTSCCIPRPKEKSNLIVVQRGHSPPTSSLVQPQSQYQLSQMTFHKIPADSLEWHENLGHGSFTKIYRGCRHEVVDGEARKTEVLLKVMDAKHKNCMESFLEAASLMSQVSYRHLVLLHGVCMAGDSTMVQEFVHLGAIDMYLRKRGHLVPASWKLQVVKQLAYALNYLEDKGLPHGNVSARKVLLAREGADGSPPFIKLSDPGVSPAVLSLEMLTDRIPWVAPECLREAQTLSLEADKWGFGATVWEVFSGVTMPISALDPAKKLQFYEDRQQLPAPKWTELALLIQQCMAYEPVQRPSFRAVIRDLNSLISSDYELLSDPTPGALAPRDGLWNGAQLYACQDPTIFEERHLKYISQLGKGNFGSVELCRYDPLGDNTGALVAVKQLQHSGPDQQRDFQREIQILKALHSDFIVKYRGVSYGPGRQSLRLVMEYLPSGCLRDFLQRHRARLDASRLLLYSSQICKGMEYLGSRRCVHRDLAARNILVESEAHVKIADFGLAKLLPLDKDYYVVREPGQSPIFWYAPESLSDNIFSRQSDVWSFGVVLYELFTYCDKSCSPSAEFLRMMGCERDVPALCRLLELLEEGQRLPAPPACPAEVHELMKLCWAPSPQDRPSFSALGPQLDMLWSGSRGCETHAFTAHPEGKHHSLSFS

[3] = target: NUAK family SNF1-like kinase 2 (Homo sapiens) (UniProt Q9H093); test: Inhibition of wild type human SNARK (P22 to A333 residues) expressed in mammalian cells assessed as residual activity at 1 uM by KINOMEscan assay relative to control; assay type: cell-based
cells [4] = assay type: functional, cell-based; conditions: Homo sapiens, KHYG, 48 h
cells [5] = assay type: ADME, cell-based; conditions: Homo sapiens, AC10, 24 h
[6] = AUC (0 to infinity) in Wistar rat at 1 mg/kg, iv by LC-MS/MS analysis; assay type: ADME, organism-based; parameters: dose 1 mg/kg, time infinity, route intravenous; conditions: in vivo
Summary of the method: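 Wistar rats given a single 1 mg/kg iv dose. Plasma concentration–time profiles were plotted as mean ± SEM and sampled through 24 h postdose. Values were taken from the iv profile.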

[7] = target: Protein deacetylase HDAC6 (Homo sapiens) (UniProt Q9UBN7); test: Inhibition of HDAC6 in human KMS-12-BM cells assessed as increase in acetylated tubulin level up to 6 uM after 16 hrs by immunoblotting analysis; assay type: cell-based
Summary of the method: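 KMS-12-BM and MOLM-14 cells were treated for 16 h and then lysed. Acetylated tubulin was detected by immunoblotting, and membranes were reprobed for total tubulin as loading control.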

Histone deacetylase 8, sequence (Q9BY41 whole entry, the tested form may be a part): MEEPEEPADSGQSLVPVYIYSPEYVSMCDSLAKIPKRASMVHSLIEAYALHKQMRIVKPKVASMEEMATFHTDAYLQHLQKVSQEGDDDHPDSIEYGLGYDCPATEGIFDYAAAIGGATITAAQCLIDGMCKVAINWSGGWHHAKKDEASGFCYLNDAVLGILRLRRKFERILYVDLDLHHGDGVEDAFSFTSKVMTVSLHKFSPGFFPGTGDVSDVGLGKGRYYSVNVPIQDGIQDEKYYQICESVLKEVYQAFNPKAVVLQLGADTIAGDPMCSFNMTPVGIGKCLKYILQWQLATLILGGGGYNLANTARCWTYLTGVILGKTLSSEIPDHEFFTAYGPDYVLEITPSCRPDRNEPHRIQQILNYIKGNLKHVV
Tyrosine-protein kinase JAK2, sequence (O60674 whole entry, the tested form may be a part): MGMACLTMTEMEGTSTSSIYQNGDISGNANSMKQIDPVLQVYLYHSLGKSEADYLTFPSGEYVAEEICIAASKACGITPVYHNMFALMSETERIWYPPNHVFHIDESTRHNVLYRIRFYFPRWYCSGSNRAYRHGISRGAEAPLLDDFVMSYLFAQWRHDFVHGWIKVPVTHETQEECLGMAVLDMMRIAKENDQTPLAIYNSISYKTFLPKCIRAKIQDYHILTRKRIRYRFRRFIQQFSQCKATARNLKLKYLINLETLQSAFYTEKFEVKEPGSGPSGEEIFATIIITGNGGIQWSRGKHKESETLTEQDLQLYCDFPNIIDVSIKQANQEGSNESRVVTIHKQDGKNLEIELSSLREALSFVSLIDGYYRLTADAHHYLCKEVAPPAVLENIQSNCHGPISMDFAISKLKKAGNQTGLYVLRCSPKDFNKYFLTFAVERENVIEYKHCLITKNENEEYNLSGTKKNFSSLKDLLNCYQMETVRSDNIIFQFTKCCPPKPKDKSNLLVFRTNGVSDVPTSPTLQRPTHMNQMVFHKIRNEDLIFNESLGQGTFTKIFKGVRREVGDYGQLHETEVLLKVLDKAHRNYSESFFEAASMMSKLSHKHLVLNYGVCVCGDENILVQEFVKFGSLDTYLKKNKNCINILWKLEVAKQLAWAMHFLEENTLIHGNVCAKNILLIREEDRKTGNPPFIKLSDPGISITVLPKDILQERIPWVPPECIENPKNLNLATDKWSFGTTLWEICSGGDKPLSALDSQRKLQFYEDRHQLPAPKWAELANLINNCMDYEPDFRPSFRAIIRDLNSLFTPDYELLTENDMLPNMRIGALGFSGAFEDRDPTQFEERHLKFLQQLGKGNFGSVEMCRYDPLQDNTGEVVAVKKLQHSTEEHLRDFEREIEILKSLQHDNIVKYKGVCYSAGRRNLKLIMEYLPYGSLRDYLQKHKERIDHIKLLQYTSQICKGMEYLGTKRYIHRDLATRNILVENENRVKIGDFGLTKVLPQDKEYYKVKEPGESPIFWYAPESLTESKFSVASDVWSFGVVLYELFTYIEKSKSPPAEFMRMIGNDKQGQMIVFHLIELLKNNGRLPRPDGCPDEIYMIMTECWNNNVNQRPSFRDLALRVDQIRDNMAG
NUAK family SNF1-like kinase 2 (Homo sapiens), sequence (Q9H093 whole entry, the tested form may be a part): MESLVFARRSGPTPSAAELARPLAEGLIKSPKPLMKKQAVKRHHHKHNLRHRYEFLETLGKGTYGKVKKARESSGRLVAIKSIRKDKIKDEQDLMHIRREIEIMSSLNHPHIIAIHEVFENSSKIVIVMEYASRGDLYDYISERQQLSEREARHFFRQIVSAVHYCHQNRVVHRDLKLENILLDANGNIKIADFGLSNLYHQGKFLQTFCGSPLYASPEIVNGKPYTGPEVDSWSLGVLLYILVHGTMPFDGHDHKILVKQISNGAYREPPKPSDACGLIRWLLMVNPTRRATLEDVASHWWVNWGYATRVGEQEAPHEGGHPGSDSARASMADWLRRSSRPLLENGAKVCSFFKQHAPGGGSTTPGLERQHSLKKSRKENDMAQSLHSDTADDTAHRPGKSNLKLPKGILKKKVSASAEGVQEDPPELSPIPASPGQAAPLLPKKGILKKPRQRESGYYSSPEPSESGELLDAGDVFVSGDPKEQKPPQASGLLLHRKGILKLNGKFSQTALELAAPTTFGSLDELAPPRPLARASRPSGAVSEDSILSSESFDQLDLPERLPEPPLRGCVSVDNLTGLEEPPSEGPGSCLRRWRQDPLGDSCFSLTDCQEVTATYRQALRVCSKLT
Protein deacetylase HDAC6 (Homo sapiens), sequence (Q9UBN7 whole entry): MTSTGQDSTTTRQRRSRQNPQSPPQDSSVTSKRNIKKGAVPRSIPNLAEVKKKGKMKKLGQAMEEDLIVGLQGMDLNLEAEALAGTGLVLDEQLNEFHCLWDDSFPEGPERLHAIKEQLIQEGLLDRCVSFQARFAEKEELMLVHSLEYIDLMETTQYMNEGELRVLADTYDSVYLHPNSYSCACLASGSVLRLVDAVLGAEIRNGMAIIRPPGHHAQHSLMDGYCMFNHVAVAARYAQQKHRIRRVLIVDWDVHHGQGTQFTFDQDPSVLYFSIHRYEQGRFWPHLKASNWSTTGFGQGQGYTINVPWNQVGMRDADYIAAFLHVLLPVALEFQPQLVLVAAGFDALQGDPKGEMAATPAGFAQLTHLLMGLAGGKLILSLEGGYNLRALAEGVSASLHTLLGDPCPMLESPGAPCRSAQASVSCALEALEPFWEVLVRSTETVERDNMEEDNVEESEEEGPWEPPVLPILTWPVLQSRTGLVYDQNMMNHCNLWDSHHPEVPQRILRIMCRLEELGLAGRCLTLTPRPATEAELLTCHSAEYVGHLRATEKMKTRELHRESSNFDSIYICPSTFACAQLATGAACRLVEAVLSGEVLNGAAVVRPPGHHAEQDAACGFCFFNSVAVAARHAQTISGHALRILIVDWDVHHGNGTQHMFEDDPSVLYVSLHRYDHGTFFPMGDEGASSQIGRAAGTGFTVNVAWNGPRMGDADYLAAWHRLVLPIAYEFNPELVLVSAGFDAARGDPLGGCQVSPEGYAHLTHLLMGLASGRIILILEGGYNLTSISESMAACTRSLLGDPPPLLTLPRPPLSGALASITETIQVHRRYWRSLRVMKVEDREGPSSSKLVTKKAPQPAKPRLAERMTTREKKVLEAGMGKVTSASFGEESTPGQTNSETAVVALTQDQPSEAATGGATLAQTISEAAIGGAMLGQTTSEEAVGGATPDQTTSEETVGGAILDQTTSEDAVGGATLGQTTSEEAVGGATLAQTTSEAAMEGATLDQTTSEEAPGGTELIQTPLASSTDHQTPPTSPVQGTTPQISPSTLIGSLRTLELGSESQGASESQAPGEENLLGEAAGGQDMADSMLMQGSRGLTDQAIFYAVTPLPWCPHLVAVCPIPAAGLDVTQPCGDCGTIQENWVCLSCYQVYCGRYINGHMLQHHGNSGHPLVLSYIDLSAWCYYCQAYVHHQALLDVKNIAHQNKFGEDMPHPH

O=C(CCCCCCn1cc(-c2ncnc3[nH]ccc23)cn1)NO
pIC50 (Histone deacetylase 8): 6.33 | Activity [1]: 0% | activity at 1 µM [2]: 0.75% | Activity [3]: 7.5% | pIC50 (cells [4]): 6.24 | pIC50 (cells [5]): < 4.00 | AUC(0-inf) [6]: 175 ng·h/mL | inhibition [7]: Active
